Where two headings read alike, the source gives them in different places.
Tests used:
MCF-7/ADR cells = format: cell-based, human; conditions: after 24 h pre-incubation with non-toxic concentration of the compound
Method in brief: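 Adr-resistant MCF-7/ADR cells were kept in RPMI 1640 with 10% FBS and 1000 ng/mL Adr. Cells were seeded at 5 × 10^3/well and pre-treated 24 h with the test compound at its highest non-toxic level (95% viability by 24 h CCK8 over 1.25–80 μmol/L). Adr (0–100 μmol/L) was then added for 24 h.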

P-gp [1] = target: T1, P-gp (Homo sapiens, UniProt P08183); conditions: for Rmax: analyte binding capacity from steady-state fit; for Kd: Table 2, steady-state affinity model (1:1), reference FC SMALPs-MCF-7
T1 sequence (P08183 whole entry): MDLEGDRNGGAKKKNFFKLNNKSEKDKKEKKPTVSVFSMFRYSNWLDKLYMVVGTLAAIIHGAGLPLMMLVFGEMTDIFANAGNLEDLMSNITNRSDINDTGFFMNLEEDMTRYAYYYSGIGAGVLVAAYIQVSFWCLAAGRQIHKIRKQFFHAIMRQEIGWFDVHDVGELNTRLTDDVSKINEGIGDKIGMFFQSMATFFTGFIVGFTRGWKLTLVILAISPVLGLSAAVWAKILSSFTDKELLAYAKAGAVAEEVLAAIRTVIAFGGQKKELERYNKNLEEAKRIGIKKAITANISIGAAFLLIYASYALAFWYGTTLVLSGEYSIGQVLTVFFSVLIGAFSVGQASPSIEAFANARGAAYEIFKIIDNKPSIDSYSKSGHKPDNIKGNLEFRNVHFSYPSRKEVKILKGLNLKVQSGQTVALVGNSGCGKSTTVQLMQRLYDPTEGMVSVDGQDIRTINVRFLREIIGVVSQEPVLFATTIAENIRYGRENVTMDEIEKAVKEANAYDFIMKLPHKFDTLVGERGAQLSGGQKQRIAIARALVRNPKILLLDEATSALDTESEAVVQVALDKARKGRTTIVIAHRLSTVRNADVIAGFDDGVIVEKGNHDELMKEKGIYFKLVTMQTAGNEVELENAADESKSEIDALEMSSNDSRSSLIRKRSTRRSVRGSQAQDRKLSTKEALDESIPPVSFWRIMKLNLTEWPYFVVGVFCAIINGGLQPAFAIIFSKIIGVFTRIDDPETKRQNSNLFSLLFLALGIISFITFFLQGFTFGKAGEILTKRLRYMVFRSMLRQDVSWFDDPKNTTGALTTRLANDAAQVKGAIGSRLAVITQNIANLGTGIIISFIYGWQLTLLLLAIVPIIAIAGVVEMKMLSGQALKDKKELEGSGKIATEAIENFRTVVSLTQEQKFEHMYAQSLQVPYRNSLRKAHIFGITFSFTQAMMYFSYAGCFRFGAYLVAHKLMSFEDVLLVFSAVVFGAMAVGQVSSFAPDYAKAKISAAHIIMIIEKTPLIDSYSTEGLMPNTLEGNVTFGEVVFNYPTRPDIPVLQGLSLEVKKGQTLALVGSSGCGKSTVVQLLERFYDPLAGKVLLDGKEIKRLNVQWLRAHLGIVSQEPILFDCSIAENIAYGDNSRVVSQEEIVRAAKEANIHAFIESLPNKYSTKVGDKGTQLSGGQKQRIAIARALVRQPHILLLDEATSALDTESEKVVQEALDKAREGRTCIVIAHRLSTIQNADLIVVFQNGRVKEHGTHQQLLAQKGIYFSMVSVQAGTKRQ

P-gp [2] = target: T1, P-gp; experiment: biochemical; conditions: Table 2, steady-state affinity model (1:1), reference FC SMALPs-MCF-7
P-gp [3] = target: T1, P-gp; conditions: SPR screening of 50 natural products, remarkable response values
P-gp [4] = target: T1, P-gp; experiment: Rh123 bidirectional transport experiment in MDCK-MDR1 cell monolayer; format: cell-based; conditions: MDCK-MDR1 cells, pre-incubation with the compound
Method in brief: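 MDCK cells transfected with MDR1 were grown in DMEM with 10% FBS, streptomycin and penicillin, then used as monolayers on Transwell plates. Rh123 served as the P-gp substrate. Apparent permeability was measured in both directions, apical→basolateral and basolateral→apical, with efflux rate (ER) derived from these, for treated versus control monolayers (mean ± SD, n = 3).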

Rmax (P-gp [1])	Kd (P-gp [2])	Screening outcome: target compound binding to P-gp (P-gp [3])	Kd (P-gp [1])	Effect on ER of Rh123 / P-gp function (in words) (P-gp [4])	Structure (SMILES)	Sensitivity of MCF-7/ADR cells to Adr (MCF-7/ADR cells)
270.2 RU	152 µM	–	–	–	COc1cc(/C=C/C(=O)CC(=O)/C=C/c2ccc(O)c(OC)c2)ccc1O [Curcumin]	could not improve the sensitivity
24.92 RU	116 µM	could bind to P-gp	–	–	COc1ccc2cc1Oc1ccc(cc1)C[C@H]1c3cc(c(OC)cc3CCN1C)Oc1c(O)c(OC)cc3c1[C@H](C2)N(C)CC3 [Fangchinoline]	significantly increased
13.86 RU	–	could bind to P-gp	2.55 µM	–	COc1ccc(-c2oc3c(CC=C(C)C)c(O)cc(O)c3c(=O)c2O)cc1 [Icaritin]	–
3.498 RU	–	could bind to P-gp	0.542 µM	significantly reduce the ER of Rh123	C/C=C(/C)C(=O)O[C@H]1c2c(ccc3ccc(=O)oc23)OC(C)(C)[C@H]1OC(=O)/C(C)=C\C [Praeruptorin B]	significantly increased
11.24 RU	221 µM	could bind to P-gp	–	–	COc1ccc2cc1Oc1ccc(cc1)C[C@H]1c3cc(c(OC)cc3CCN1C)Oc1c(OC)c(OC)cc3c1[C@H](C2)N(C)CC3 [Tetrandrine]	significantly increased

Second part, the compound before the results:

Structure (SMILES)	Rmax (P-gp [1])	Kd (P-gp [2])	Screening outcome: target compound binding to P-gp (P-gp [3])	Kd (P-gp [1])	Effect on ER of Rh123 / P-gp function (in words) (P-gp [4])	Sensitivity of MCF-7/ADR cells to Adr (MCF-7/ADR cells)
O=C(/C=C/c1ccc(O)cc1)c1ccc(O)cc1O [Isoliquiritigenin]	114 RU	255 µM	–	–	–	could not improve the sensitivity
O=c1cc(-c2ccc(O)c(O)c2)oc2cc(O)cc(O)c12 [Luteolin]	47.21 RU	51.7 µM	could bind to P-gp	–	–	–
COc1cccc(O)c1-c1cc(=O)c2c(O)c(OC)c(OC)c(OC)c2o1 [Neobaicalein]	89.01 RU	–	could bind to P-gp	127 µM	significantly reduce the ER of Rh123	significantly increased
C/C=C(/C)C(=O)O[C@H]1[C@@H](OC(C)=O)c2c(ccc3ccc(=O)oc23)OC1(C)C [Praeruptorin A]	2.618 RU	–	could bind to P-gp	7.17 µM	–	–
C/C=C/C[C@@H](C)C(=O)[C@H]1C(=O)N[C@@H](C(C)C)C(=O)N(C)CC(=O)N(C)[C@@H](CC(C)C)C(=O)N[C@@H](C(C)C)C(=O)N(C)[C@@H](CC(C)C)C(=O)N[C@@H](C)C(=O)N[C@H](C)C(=O)N(C)[C@@H](CC(C)C)C(=O)N(C)[C@@H](CC(C)C)C(=O)N(C)[C@@H](C(C)C)C(=O)N1C [Valspodar, valspodar, reference compound]	–	–	–	–	–	significantly increased

— publication PMC9293711 (Acta Pharmaceutica Sinica. B, 2022)
